Experimental data as given in ChEMBL document CHEMBL1124947, “Cationic antiprotozoal drugs. Trypanocidal activity of 2-(4'-formylphenyl)imidazo[1,2-a]pyridinium guanylhydrazones and related derivatives of quaternary heteroaromatic compounds” (J Med Chem, 1990).

Experiments:
Format in all cases: functional
Mus musculus [1] = assay: Trypanocidal Activity at I.C.E. value 0.55 when administered perorally.
Mus musculus [2] = assay: Trypanocidal Activity at I.C.E. value 0.87 when administered subcutaneously.
How it was run: (§1)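 Mice, in groups of five per dose, were given a standard inoculum of blood-stage T. rhodesiense that is lethal to all untreated controls, then dosed subcutaneously. Usually 11 dose levels were used (2^n × 0.42 mg/kg).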

[3] = tested on: Trypanosoma brucei rhodesiense; assay: In Vitro measurement of inhibition of thymidine uptake in cell culture of Trypanosoma rhodesiense; details: read-out: ID50 (the source's name)
How it was run: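 Parasites harvested from infected rats and incubated 3 h across a drug concentration series, usually 0.1–100 µg/mL. Incorporation of radiolabeled thymidine measured. ID50 is the concentration (µg/mL) producing 50% inhibition.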

[4] = tested on: Trypanosoma brucei rhodesiense; assay: In Vitro measurement of inhibition of leucine uptake in cell culture of Trypanosoma rhodesiense; details: read-out: ID50 (the source's name)
How it was run: (§2)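 Trypanosomes harvested from infected rats, cultured 3 h with several concentrations of drug, usually 0.1–100 µg/mL. Radiolabeled L-leucine uptake measured. ID50 is the concentration in µg/mL giving 50% inhibition of incorporation.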

Mus musculus [5] = assay: Trypanocidal Activity at I.C.E. value 0.30 when administered perorally.
Mus musculus [6] = assay: Trypanocidal Activity at I.C.E. value 0.85 when administered subcutaneously.; how it was run: as §1
Mus musculus [7] = assay: Trypanocidal Activity at I.C.E. value 0.53 when administered subcutaneously.
How it was run: (§3)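 Blood-stage T. rhodesiense infection came from a standard inoculum lethal to all untreated mice. Drug was given by subcutaneous injection to groups of five mice. Survival beyond 30 days counted as cure. […] Sub-curative doses scored 0, and data were normalized at each dose.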

Mus musculus [8] = assay: Trypanocidal Activity at I.C.E. value 0.44 when administered perorally.
Mus musculus [9] = assay: Trypanocidal Activity at I.C.E. value 0.90 when administered subcutaneously.
Mus musculus [10] = assay: Trypanocidal Activity at I.C.E. value >0.3 when administered perorally.
Mus musculus [11] = assay: Trypanocidal Activity at I.C.E. value 0.34 when administered subcutaneously.; how it was run: as §3
Mus musculus [12] = assay: Trypanocidal Activity at I.C.E. value 0.64 when administered subcutaneously.; how it was run: as §1
Mus musculus [13] = assay: Trypanocidal Activity at I.C.E. value 0.19 when administered perorally.
Mus musculus [14] = assay: Trypanocidal Activity at I.C.E. value 0.38 when administered subcutaneously.; how it was run: as §3
[15] = tested on: Trypanosoma brucei rhodesiense; assay: In Vitro measurement of inhibition of Leucine uptake in cell culture of Trypanosoma rhodesiense.; details: read-out: ID50 (the source's name); how it was run: as §2
[16] = tested on: Trypanosoma brucei rhodesiense; assay: In Vitro measurement of inhibition of Thymidine uptake in cell culture of Trypanosoma rhodesiense.; details: read-out: ID50 (the source's name)
Mus musculus [17] = assay: Trypanocidal Activity at I.C.E. value 0.71 when administered subcutaneously.; how it was run: as §1
Mus musculus [18] = assay: Trypanocidal Activity at I.C.E. value 0.32 when administered perorally.
Mus musculus [19] = assay: Trypanocidal Activity at I.C.E. value 0.61 when administered perorally.
Mus musculus [20] = assay: Trypanocidal Activity at I.C.E. value 0.81 when administered subcutaneously.; how it was run: as §1

## COc1ccc2n(c1)cc(-c1ccc(/C=N/NC(=N)N)cc1)[n+]2C.Cc1ccc(S(=O)(=O)O)cc1.Cc1ccc(S(=O)(=O)[O-])cc1
Mus musculus [1]
  CD50: 6.6 mg/kg
Mus musculus [2]
  CD50: 0.4 mg/kg
[3]
  IC50: 5.9 µg/mL
[4]
  IC50: 4.3 µg/mL

## Cc1ccc(S(=O)(=O)O)cc1.Cc1ccc(S(=O)(=O)[O-])cc1.Cc1cccc2n1cc(/C=C/c1ccc(/C=N/NC(=N)N)cc1)[n+]2C
Mus musculus [5]
  CD50: 53 mg/kg
Mus musculus [6]
  CD50: 0.4 mg/kg

## Br.Cc1ccn2cc(-c3ccc(/C=N/NC(=N)N4CCOCC4)cc3)[n+](C)c2c1.[Br-]
Mus musculus [7]
  CD50: 0.4 mg/kg

## Br.Cc1cccc2n1cc(/C=C/c1ccc(/C=N/NC(=N)N3CCCC3)cc1)[n+]2C.[Br-]
Mus musculus [8]
  CD50: 53 mg/kg
Mus musculus [9]
  CD50: 0.4 mg/kg

## Br.CC/N=C(\NCC)N/N=C/C=C/c1ccc(-c2cn3ccccc3[n+]2C)cc1.[Br-]
Mus musculus [10]
  CD50: 53 mg/kg
Mus musculus [11]
  CD50: 13 mg/kg

## Br.C[n+]1c(COc2ccc(/C=N/NC3=NCCCN3)cc2)cn2cc(C(F)(F)F)ccc21.[Br-]
Mus musculus [12]
  CD50: 1.6 mg/kg
Mus musculus [13]
  CD50: 106 mg/kg
[3]
  IC50: 0.4 µg/mL
[4]
  IC50: 0.5 µg/mL

## Br.CSC(=N)N/N=C/c1ccc(-c2cn3cc(C)ccc3[n+]2C)cc1.[Br-]
Mus musculus [14]
  CD50: 26 mg/kg
[15]
  IC50: > 10 µg/mL
[16]
  IC50: 4 µg/mL

## Br.CCCCNC(=N)N/N=C/c1ccc(-c2cn3ccc(C)cc3[n+]2C)cc1.[Br-]
Mus musculus [17]
  CD50: 0.4 mg/kg
Mus musculus [18]
  CD50: 26 mg/kg

## Br.Cc1ccc2n(c1)cc(COc1ccc(/C=N/NC(=N)N)cc1)[n+]2C.[Br-]
Mus musculus [19]
  CD50: 6.6 mg/kg
Mus musculus [20]
  CD50: 0.2 mg/kg
